An excerpt weighted towards active compounds, which were near 1.5% of everything screened.
LANA-H2B inh: blocks KSHV LANA binding to histone H2A/H2B | Q9QR71 | 320,000 tested, 0.6% active | cell-free LANA-H2A/H2B peptide, fluorescence polarization | AID 2629 | inhibition, % (concentration not given with the values); in the data active = inhibition mostly above about 10%, no sharp cut-off; inactive = mostly below about 6.7%
T cell HTS: T cell immune modulation candidate; 2C CD8+ T cell-vesicle binding, flow cytometry; stronger effect = lower value; response (vesicle binding), % at 7 µM; 330,000 tested, 0.068% active;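 active = response, share of CD8 T cells binding vesicles, and their 90th percentile fluorescence all below set limits, cut at about 80% in these data, passing the limit was not always enough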;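 also: values below 100% mean blocked vesicle binding to the CD8+ T cells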
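Test system: purified 2C TCR transgenic mouse naive CD8+ T cells. Probe or stimulus: QL9-peptide-loaded Drosophila micro-vesicles bearing Ld, ICAM-1 and B7-1. Incubation: binding step 1.5 h, 37 °C, antibody labelling 20 min, ice. Measured by: flow cytometry of vesicle-bound cells.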
Pemphigus Ab inh: blocks pemphigus antibody binding to human desmoglein-3 | P32926 | binding (percent of control), % at 10 µM | 310,000 tested, 0.48% active | DSG3-coupled beads, scFv-anti-DSG3-GFP binding, flow cytometry; stronger effect = lower value;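 active = binding more than 3 SD below its plate's average and above zero; inconclusive = below that plate limit but binding exactly zero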;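 also: hits lower antibody fragment binding to DSG3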
Target sequence (P32926 whole entry, looked up, the tested form may be a part): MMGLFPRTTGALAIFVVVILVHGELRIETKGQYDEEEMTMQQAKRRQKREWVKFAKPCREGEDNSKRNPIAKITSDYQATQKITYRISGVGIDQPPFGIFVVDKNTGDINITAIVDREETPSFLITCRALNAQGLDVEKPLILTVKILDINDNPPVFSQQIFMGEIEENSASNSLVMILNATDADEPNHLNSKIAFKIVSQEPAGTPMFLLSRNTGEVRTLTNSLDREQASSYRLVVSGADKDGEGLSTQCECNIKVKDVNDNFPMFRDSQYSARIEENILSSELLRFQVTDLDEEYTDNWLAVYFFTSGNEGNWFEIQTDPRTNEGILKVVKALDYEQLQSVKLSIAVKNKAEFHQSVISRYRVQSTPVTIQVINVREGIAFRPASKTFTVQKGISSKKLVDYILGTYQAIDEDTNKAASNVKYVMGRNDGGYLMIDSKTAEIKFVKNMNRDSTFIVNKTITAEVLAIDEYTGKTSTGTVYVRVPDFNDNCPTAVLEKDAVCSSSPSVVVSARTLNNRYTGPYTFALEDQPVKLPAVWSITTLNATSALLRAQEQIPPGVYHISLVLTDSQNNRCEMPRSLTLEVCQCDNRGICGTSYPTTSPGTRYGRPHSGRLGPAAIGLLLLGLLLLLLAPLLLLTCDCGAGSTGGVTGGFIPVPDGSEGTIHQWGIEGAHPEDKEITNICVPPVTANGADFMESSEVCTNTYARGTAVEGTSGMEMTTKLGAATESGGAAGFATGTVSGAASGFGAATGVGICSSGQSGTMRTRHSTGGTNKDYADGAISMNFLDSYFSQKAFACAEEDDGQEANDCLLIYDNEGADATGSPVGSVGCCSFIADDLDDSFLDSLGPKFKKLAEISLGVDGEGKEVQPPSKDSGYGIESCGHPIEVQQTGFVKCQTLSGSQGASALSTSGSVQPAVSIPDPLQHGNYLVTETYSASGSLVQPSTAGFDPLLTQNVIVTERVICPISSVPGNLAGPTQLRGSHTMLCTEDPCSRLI
HDAC3 inhib: human HDAC3 inhibition. O15379. recombinant HDAC3, fluorogenic peptide/trypsin coupled, fluorescence. inhibition, % at 8.3 µM. 320,000 tested, 0.15% active; in the data active = inhibition above about 26%, passing the limit was not always enough; inconclusive = no clear call, values can overlap the other calls
Arrestin-AP2 inh: inhibitors of human beta-arrestin and AP2 interaction; FITC-arrestin peptide / GST-AP2 beads, flow cytometry; AP2 beta2 appendage carries R879A mutation; inhibition, % at 10 µM; 340,000 tested, 0.31% active; AID 504490;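 active = inhibition above a set limit, near 3 SD of compounds lacking own fluorescence, cut at about 54% in these data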
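Material – GST-tagged AP2 beta2-adaptin appendage (R879A) on 4 µm glutathione beads · Probe or stimulus – fluorescein-tagged arrestin peptide at 50 nM final · Timing – 12 min plus 1 h, RT · Detection – bead flow cytometry, FITC channel · Read-out basis – inhibition as reduced fluorescein signal on beads, percent · Medium – PBS plus Tween 20 (0.05%) and BSA (0.1%)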
Each line names hits and unclear results; the compound was inactive in the other large screens.

Cc1ccc(S(=O)(=O)N2CCc3ccccc3C2)cc1C	none
O=C1c2ccccc2C(=O)N1c1nccs1	none (no result: LANA-H2B inh, T cell HTS, HDAC3 inhib)
O=C(Nc1ccc(NC(=O)c2ccco2)c(Cl)c1)c1ccccc1	LANA-H2B inh 21.4
CC1CCN(S(=O)(=O)c2ccc(C(=O)Nc3ncccc3O)cc2)CC1	HDAC3 inhib 64 (no result: Pemphigus Ab inh)
O=C1CN(C(=O)c2ccc(F)cc2)c2ccccc2N1	T cell HTS 25.9
CCOC(=O)C1=C(COC(=O)c2ccc(OC(C)C)cc2)NC(=O)NC1C (stereo not drawn)	none
Cc1ccc(S(=O)(=O)n2c([N+](=O)[O-])cnc2C)cc1C	LANA-H2B inh 12
COc1cc2[nH]c(=O)c(C(=O)NCc3ccc(F)cc3)c(O)c2cc1OC	none
O=C(NC(=S)Nc1ccc(Br)c(Cl)c1)C1CC1	none
N#CCC(=O)N/N=C/c1c(-c2ccccc2)n(-c2ccccc2)c2ccccc12	none
C=CC[C@@H](CC(=O)N(CCO)Cc1ccccc1)C(=O)N[C@H](COC(=O)[C@@H](CC=C)Cc1ccc(F)cc1)Cc1c[nH]c2ccccc12	none
COc1ccc(C)cc1S(=O)(=O)N1CCC(C(=O)NCCC2=CCCCC2)CC1	none
COc1ccc(CN(C)C(=O)Cn2ccc(N)nc2=O)cc1OC	none
COC(=O)c1ccc(CNC(=O)C23CC4CC(CC(C4)C2)C3)cc1	none
COc1ccccc1NC(=O)C(C)OC(=O)C1COc2ccccc2O1 (stereo not drawn)	LANA-H2B inh 20.6
CCCC(=O)NC(=S)Nc1ccc(S(=O)(=O)N2CCc3ccccc32)cc1	none
CCOc1ccc(CC(=O)Nc2nccs2)cc1OCC	LANA-H2B inh 20.7
CN(c1ccccc1)S(=O)(=O)c1cccc(NC(=O)C2=NNC(=O)CC2)c1	Pemphigus Ab inh 5.4
Nc1c(C(=O)Nc2cccc(F)c2)nnn1-c1cccc(C(F)(F)F)c1	Pemphigus Ab inh 93
O=C(O)c1ccc2c(c1)C(=O)N(c1ccc([N+](=O)[O-])cn1)C2=O	none
COc1ccc(CN2CCC(C(=O)Nc3ccc(Oc4cccnc4)cc3)CC2)c(C)c1C	none
C=CCN([C@@H](CC(C)C)C(=O)OC)S(=O)(=O)N(CC=C)[C@@H](CC(C)C)C(=O)OC	none
CC1=C/C(=C\c2ccc(Br)o2)C(=O)O1	none
O=C(Oc1ccc(-c2ccccc2)cc1)c1ccco1	none (no result: LANA-H2B inh, T cell HTS, HDAC3 inhib)
COC(=O)[C@]1(C)N[C@H](CN(C)C(=O)Nc2ccc(OC)cc2)[C@@H]2C(=O)N(C)C(=O)[C@@H]21	Pemphigus Ab inh 79.8
C=CCC[C@@H](Cc1ccc(F)cc1)C(=O)OC[C@@H](NC(=O)[C@@H](CC=C)CC(=O)N(CCO)Cc1ccccc1)c1ccccc1	HDAC3 inhib 38
COc1cc(NC(=O)COc2cccc3c2OC(C)(C)C3)cc(OC)c1OC	LANA-H2B inh 34
COc1ccc(/C=N/NC(=O)c2ccco2)cc1Cn1nc(C)c([N+](=O)[O-])c1C	Pemphigus Ab inh -160.4
Cc1ccc(-c2nc(CS(=O)CC(=O)N3CCN(c4ccc(F)cc4)CC3)c(C)o2)cc1 (stereo not drawn)	none
O=C(Cc1cccs1)Nc1cc(S(=O)(=O)N2CCCCC2)ccc1Cl	LANA-H2B inh 82
Cc1cc(C(=O)CSc2nnnn2C)c(C)n1-c1ccc2c(c1)OCCO2	none (no result: Pemphigus Ab inh)
CCc1nn(CCCC(=O)NCc2ccco2)c(=O)c2cc3occc3n12	none
O=C(COc1ccc([N+](=O)[O-])cc1)NNC(=O)Nc1ccccc1F	none (no result: HDAC3 inhib)
Cc1nnc(SCC(=O)c2cc(C)n(-c3ccc4c(c3)OCO4)c2C)s1	LANA-H2B inh 27.4
O=C(CCC(=O)N1CCOCC1)NCc1cccc(C(F)(F)F)c1	LANA-H2B inh 22.3
COc1cc(OC)cc(-c2oc(=O)c3cc(OC)c(OC)cc3c2C(F)(F)F)c1	T cell HTS 60.3
O=C(N/N=C/c1cccc(OC(=O)c2ccccc2Cl)c1)c1cccnc1	T cell HTS 0.0 (no result: Pemphigus Ab inh)
Cc1ccc(S(=O)(=O)CCC(=O)NCc2ccccc2F)cc1	none
Cc1ccc(C(=O)NNC(=O)c2ccccc2)cc1S(=O)(=O)N1CCCCC1	none
O=C(NCCC(=O)N1CCN(c2ccc(F)cc2)CC1)c1ccco1	none (no result: LANA-H2B inh, T cell HTS, HDAC3 inhib)
COc1cc(N=c2ssnc2Cl)cc(OC)c1	Pemphigus Ab inh 62, HDAC3 inhib inconclusive
O=C(CC1SCCNC1=O)NCc1ccccc1 (stereo not drawn)	none (no result: LANA-H2B inh, T cell HTS, HDAC3 inhib, Arrestin-AP2 inh)
O=C(Cc1ccc(S(=O)(=O)N2CCOCC2)s1)Nc1cc(Cl)ccc1Cl	LANA-H2B inh active
O=c1nc(SCc2cccc(C(F)(F)F)c2)nc2ccccn12	LANA-H2B inh 17
COc1ccc(C(=O)N2[C@@H](C(C)C)COc3cc(Br)ccc3S2(=O)=O)cc1	none (no result: LANA-H2B inh, T cell HTS, HDAC3 inhib)
Cc1ccc(NNC(=O)C(O)(c2cccc(C(F)(F)F)c2)c2cccc(C(F)(F)F)c2)cc1	HDAC3 inhib 41
Cc1cccc(-c2nnc(SCC(=O)NC3CC3)n2C)c1	LANA-H2B inh 12
O=C1NC(=S)NC1=Cc1ccco1	Pemphigus Ab inh 78 (no result: LANA-H2B inh, T cell HTS, HDAC3 inhib)
O=C(CN(c1ccc(Cl)cc1)S(=O)(=O)c1ccc(Cl)c([N+](=O)[O-])c1)NCCc1ccc(F)cc1	Pemphigus Ab inh 45
COc1cccc(CNC(=O)CCC(=O)N2CCOCC2)c1	none
O=c1c2ccccc2sn1-c1ccc(S(=O)(=O)N2CCCC2)cc1	Pemphigus Ab inh 62
Cc1ccccc1Nc1nc(Cl)nc(NC(C)(C)C)n1	none (no result: LANA-H2B inh, T cell HTS, HDAC3 inhib, Arrestin-AP2 inh)
COCCN1C(=O)C(=O)/C(=C(/O)c2cccc(OC)c2)C1c1ccc(C)o1 (stereo not drawn)	T cell HTS 74.8
O=C(NCCc1c[nH]c2ccccc12)c1cnc2n(c1=O)CCS2	none
CC1CN2C(c3ccc(Cl)cc3)=CSC2=N1 (stereo not drawn)	none
CCc1ccc(S(=O)(=O)NC2CCCCNC2=O)cc1 (stereo not drawn)	Pemphigus Ab inh 76
COc1ccc(NC(=O)c2oc3ccccc3c2NC(=O)COc2ccccc2OC)c(OC)c1	none
C/C(=N\Nc1nncc2ccccc12)c1ccc(O)cc1	LANA-H2B inh 12
CCN(CC)S(=O)(=O)c1ccc(C(=O)OCCN2C(=O)c3cccc4c(N5CCOCC5)ccc(c34)C2=O)cc1	LANA-H2B inh 27
CNC(=O)C(C)Sc1ccc(S(=O)(=O)N2CCOCC2)cn1 (stereo not drawn)	Pemphigus Ab inh inconclusive
COc1cccc(-n2nnc3c(=O)n(C/C=C/c4ccccc4)cnc32)c1	none (no result: HDAC3 inhib)
CC(C)Oc1ccc(S(=O)(=O)N2CCOCC2)cc1NC(=O)CC1OC(=O)c2ccccc21 (stereo not drawn)	LANA-H2B inh 16.0
O=c1c2nnn(-c3ccccc3)c2ncn1C/C=C/c1ccccc1	Pemphigus Ab inh 70
CC(NS(=O)(=O)c1ccc2[nH]c(=O)[nH]c2c1)c1ccc(F)cc1 (stereo not drawn)	none (no result: LANA-H2B inh, T cell HTS, HDAC3 inhib, Arrestin-AP2 inh)
CN(C)S(=O)(=O)c1cccc(-n2sc3ccccc3c2=O)c1	Pemphigus Ab inh 29
CCOc1ccc(NC(=O)CN(C)C(=O)c2nc3nc(C)cc(C)n3n2)cc1OCC	LANA-H2B inh 35
COc1ccc(OC/C(O)=C(\C#N)c2nc3ccccc3[nH]2)cc1	Pemphigus Ab inh 16
